In EPA's CvTdb concentration-time database:

How the values were obtained:
Rat [1] = test: concentration in plasma after dosing; settings: 6 h; dosed: Primidone; 30 mg/kg; oral; Female; F344
Rat [2] = test: concentration in plasma after dosing; settings: 0.25 h; dosed: Primidone; 30 mg/kg; oral; Female; F344
Rat [3] = test: concentration in plasma after dosing; settings: 6 h; dosed: Primidone; 80 mg/kg; oral; Female; F344
Mouse [4] = test: concentration in plasma after dosing; settings: 0.25 h; dosed: 2-Hydroxy-4-methoxybenzophenone; 500 mg/kg; oral; Female; B6C3F1
Mouse [5] = test: concentration in plasma after dosing; settings: 2 h; dosed: 2-Hydroxy-4-methoxybenzophenone; 250 mg/kg; oral; Female; B6C3F1
Rat [6] = test: concentration in plasma after dosing; settings: 20 min; dosed: Methyleugenol; 37 mg/kg; oral; Female; F344/N
Rat [7] = test: concentration in plasma after dosing; settings: dosed: Methyleugenol, 37 mg/kg, oral, Female, F344/N
Hamster [8] = test: concentration in plasma after dosing; settings: dosed: 2,4-Dichlorophenoxyacetic acid, 8.0 mg/kg, iv, Male, Syrian Golden
Procedure, shortened: (§1)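 Concentration-versus-time or amount-versus-time points were compiled from published in vivo toxicokinetic studies and from two structured collections. The studies were found by PubMed searching, classifier screening and manual review. Points were mostly digitised from plot screenshots with WebPlotDigitizer, otherwise copied from tables, and kept in the reported units. Dose, route, subject details and medium were curated by hand from each paper, and sampling and analytical methods follow each source and were often unreported.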

Hamster [9] = test: concentration in plasma after dosing; settings: dosed: 2,4-Dichlorophenoxyacetic acid, 8.0 mg/kg, oral, Male, Syrian Golden
Procedure, shortened: as §1

rat [10] = test: amount in urine after dosing (umol); settings: inhalation, duration: 4 hr, F344 (Harlan Winkelmann)
Rat [11] = test: concentration in plasma after dosing; settings: 5 min; dosed: alpha-Thujone; 25 mg/kg; oral; Male; Harlan Sprague Dawley
Rat [12] = test: concentration in brain after dosing; settings: 3 h; dosed: alpha-Thujone; 50 mg/kg; oral; Female; Harlan Sprague Dawley
Rat [13] = test: concentration in plasma after dosing; settings: 12 h; dosed: alpha-Thujone; 50 mg/kg; oral; Female; Harlan Sprague Dawley
Rat [14] = test: concentration in brain after dosing; settings: 5 min; dosed: alpha-Thujone; 25 mg/kg; oral; Male; Harlan Sprague Dawley
Rat [15] = test: concentration in brain after dosing; settings: 0.5 h; dosed: alpha-Thujone; 25 mg/kg; oral; Male; Harlan Sprague Dawley
Rat [16] = test: concentration in plasma after dosing; settings: 3 h; dosed: alpha-Thujone; 25 mg/kg; oral; Male; Harlan Sprague Dawley
Rat [17] = test: concentration in brain after dosing; settings: 1.5 h; dosed: alpha-Thujone; 25 mg/kg; oral; Male; Harlan Sprague Dawley
Rat [18] = test: concentration in plasma after dosing; settings: 1.5 h; dosed: alpha-Thujone; 50 mg/kg; oral; Female; Harlan Sprague Dawley
Rat [19] = test: concentration in kidney after dosing; settings: 48 h; dosed: Perfluorohexane-1-sulphonic acid – potassium salt; 16 mg/kg; oral; Female; Harlan Sprague Dawley
Rat [20] = test: concentration in kidney after dosing; settings: 12 h; dosed: Perfluorohexane-1-sulphonic acid – potassium salt; 16 mg/kg; oral; Female; F344
Rat [21] = test: concentration in liver after dosing; settings: 3 h; dosed: Perfluorohexane-1-sulphonic acid – potassium salt; 16 mg/kg; oral; Female; Harlan Sprague Dawley
Rat [22] = test: concentration in kidney after dosing; settings: 6 h; dosed: Perfluorohexane-1-sulphonic acid – potassium salt; 16 mg/kg; oral; Female; Harlan Sprague Dawley
Rat [23] = test: concentration in liver after dosing; settings: 24 h; dosed: Perfluorohexane-1-sulphonic acid – potassium salt; 16 mg/kg; oral; Female; F344
Rat [24] = test: concentration in liver after dosing; settings: 6 h; dosed: Perfluorohexane-1-sulphonic acid – potassium salt; 16 mg/kg; oral; Female; F344
Rat [25] = test: concentration in plasma after dosing; settings: 2 h; dosed: Pyridine; 25 mg/kg; oral; Female; Harlan Sprague-Dawley
Rat [26] = test: concentration in plasma after dosing; settings: dosed: Pyridine, 5 mg/kg, oral, Male, F344
Rat [27] = test: concentration in plasma after dosing; settings: dosed: Pyridine, 25 mg/kg, oral, Female, Harlan Sprague-Dawley
Rat [28] = test: concentration in plasma after dosing; settings: 20 h; dosed: Pyridine; 25 mg/kg; oral; Male; F344
Rat [29] = test: concentration in plasma after dosing; settings: 2 h; dosed: Pyridine; 10 mg/kg; iv; Male; F344
Rat [30] = test: concentration in plasma after dosing; settings: 20 min; dosed: Pyridine; 10 mg/kg; oral; Female; Harlan Sprague-Dawley

CCC1(c2ccccc2)C(=O)NCNC1=O [Primidone]
Settings	concentration in plasma [ng/mL]
Rat [1]	12100
Rat [2]	17700
Rat [3]	43900

O=C(c1ccccc1)c1ccc(O)cc1O [2,4-Dihydroxybenzophenone]
Settings	concentration in plasma [ng/mL]
Mouse [4]	5480
Mouse [5]	472

C=CCc1ccc(OC)c(OC)c1 [Methyleugenol]
Settings	concentration in plasma [ng/mL]
Rat [6]	374

Rat [7]
Settings	concentration in plasma [ng/mL]
6 h	6.14
10 min	424

O=C(O)COc1ccc(Cl)cc1Cl [2,4-Dichlorophenoxyacetic acid]
concentration in plasma [ng/mL]
Settings	0.25 h	0.5 h	1 h	1.5 h	2 h	2.5 min	5 min	10 min	20 min	40 min
Hamster [8]	–	–	–	327	159	127000	68500	43200	15900	2690
Hamster [9]	4060	1230	1030	–	511	2380	9420	–	–	–

CC(C)(O)CO [2-methyl-1,2-propanediol]
rat [10]
Settings	amount in urine
5.902 h, dosed: ethyl tert-butyl ether, 4.5 ppm	0.0942
5.941 h, dosed: methyl tert-butyl ether, 38.7 ppm	1.91
5.99 h, dosed: ethyl tert-butyl ether, 40.6 ppm	0.962
11.87 h, dosed: ethyl tert-butyl ether, 4.5 ppm	0.122
11.94 h, dosed: methyl tert-butyl ether, 38.7 ppm	1.17
11.96 h, dosed: ethyl tert-butyl ether, 40.6 ppm	0.855
11.97 h, dosed: methyl tert-butyl ether, 4.5 ppm	0.56
17.81 h, dosed: ethyl tert-butyl ether, 4.5 ppm	0.0535
17.95 h, dosed: methyl tert-butyl ether, 38.7 ppm	0.268
18.01 h, dosed: ethyl tert-butyl ether, 40.6 ppm	0.254
18.01 h, dosed: methyl tert-butyl ether, 4.5 ppm	0.155
23.76 h, dosed: ethyl tert-butyl ether, 4.5 ppm	0.0171
23.93 h, dosed: methyl tert-butyl ether, 38.7 ppm	0.126
23.95 h, dosed: methyl tert-butyl ether, 4.5 ppm	0.0371
23.96 h, dosed: ethyl tert-butyl ether, 40.6 ppm	0.0668
29.72 h, dosed: ethyl tert-butyl ether, 4.5 ppm	0.015
29.91 h, dosed: methyl tert-butyl ether, 38.7 ppm	0.0631
29.93 h, dosed: ethyl tert-butyl ether, 40.6 ppm	0.0668
29.96 h, dosed: methyl tert-butyl ether, 4.5 ppm	0.023

CC(C)[C@]12CC(=O)[C@H](C)[C@H]1C2 [alpha-Thujone]
Settings	concentration in brain [ng/g]	concentration in plasma [ng/mL]
Rat [11]	–	93.4
Rat [12]	858	–
Rat [13]	–	28.6
Rat [14]	589	–
Rat [15]	285	–
Rat [16]	–	131
Rat [17]	388	–
Rat [18]	–	323

O=S(=O)([O-])C(F)(F)C(F)(F)C(F)(F)C(F)(F)C(F)(F)C(F)(F)F.[K+] [Perfluorohexane-1-sulphonic acid – potassium salt]
Settings	concentration in kidney [ng/g]	concentration in liver [ng/g]
Rat [19]	11300	–
Rat [20]	37000	–
Rat [21]	–	54100
Rat [22]	36500	–
Rat [23]	–	53400
Rat [24]	–	80400

c1ccncc1 [Pyridine]
Settings	concentration in plasma [ng/mL]
Rat [25]	17100
Rat [28]	143
Rat [29]	320
Rat [30]	3970

concentration in plasma [ng/mL]
Settings	1 h	4 h	5 min	8 h
Rat [26]	–	2550	794	–
Rat [27]	21100	–	–	15100
